Measured values taken from ChEMBL document CHEMBL3108700, “Designing anti-inflammatory drugs from parasitic worms: a synthetic small molecule analogue of the Acanthocheilonema viteae product ES-62 prevents development of collagen-induced arthritis” (J Med Chem, 2013).
Activity calls are given as the source filed them. No rule for the calls is given here.

Experiments:
[1] = target: T1, Toll-like receptor 4 (Mus musculus) (UniProt Q9QUK6); assay: Inhibition of TLR4 in BALB/c mouse BMDM assessed as downregulation of LPS-stimulated IL-6 level at 5 ug/ml preincubated for 18 hrs followed by LPS challenge measured after 24 hrs by ELISA relative to control
T1 sequence (whole entry): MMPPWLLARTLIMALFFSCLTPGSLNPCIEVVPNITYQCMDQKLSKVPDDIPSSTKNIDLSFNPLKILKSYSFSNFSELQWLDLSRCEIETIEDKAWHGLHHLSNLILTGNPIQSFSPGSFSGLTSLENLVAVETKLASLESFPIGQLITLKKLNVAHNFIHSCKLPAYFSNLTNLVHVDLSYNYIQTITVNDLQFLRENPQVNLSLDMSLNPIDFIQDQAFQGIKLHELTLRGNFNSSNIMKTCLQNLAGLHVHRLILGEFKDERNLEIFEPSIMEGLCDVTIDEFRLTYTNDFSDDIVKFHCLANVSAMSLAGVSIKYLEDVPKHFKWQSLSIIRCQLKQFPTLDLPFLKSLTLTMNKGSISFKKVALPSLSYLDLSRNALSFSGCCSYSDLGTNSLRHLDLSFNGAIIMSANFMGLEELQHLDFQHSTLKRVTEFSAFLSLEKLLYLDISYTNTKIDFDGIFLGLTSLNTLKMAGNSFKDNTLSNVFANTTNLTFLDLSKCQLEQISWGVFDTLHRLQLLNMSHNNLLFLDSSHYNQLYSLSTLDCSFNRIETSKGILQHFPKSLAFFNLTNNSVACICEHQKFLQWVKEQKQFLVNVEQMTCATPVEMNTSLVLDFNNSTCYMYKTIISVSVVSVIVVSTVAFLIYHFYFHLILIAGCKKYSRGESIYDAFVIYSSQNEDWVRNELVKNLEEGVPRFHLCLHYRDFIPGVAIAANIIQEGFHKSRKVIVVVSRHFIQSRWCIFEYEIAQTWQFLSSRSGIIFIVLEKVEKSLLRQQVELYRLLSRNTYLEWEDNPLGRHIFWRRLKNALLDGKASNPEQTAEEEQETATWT
Summary of the method: (§1)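 BALB/c male bone marrow macrophages were differentiated 7 days with L929 supernatant (≥99% CD11b+/F4/80+). Cells were plated at 2 × 10^5/well in triplicate, rested overnight, and given compounds at 5 μg/mL for 18 h. They were then stimulated with 100 ng/mL S. minnesota LPS, 10 ng/mL Pam3CSK4 (BLP) or 0.01 μM CpG for 24 h. Supernatant IL-12p40 and IL-6 were measured by ELISA (sensitivity 16 pg/mL).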

[2] = target: T2, Toll-like receptor 9 (Mus musculus) (UniProt Q9EQU3); assay: Inhibition of TLR9 in BALB/c mouse BMDM assessed as downregulation of CpG-stimulated IL-6 level at 5 ug/ml preincubated for 18 hrs followed by CpG challenge measured after 24 hrs by ELISA relative to control; summary of the method: as §1
T2 sequence (whole entry): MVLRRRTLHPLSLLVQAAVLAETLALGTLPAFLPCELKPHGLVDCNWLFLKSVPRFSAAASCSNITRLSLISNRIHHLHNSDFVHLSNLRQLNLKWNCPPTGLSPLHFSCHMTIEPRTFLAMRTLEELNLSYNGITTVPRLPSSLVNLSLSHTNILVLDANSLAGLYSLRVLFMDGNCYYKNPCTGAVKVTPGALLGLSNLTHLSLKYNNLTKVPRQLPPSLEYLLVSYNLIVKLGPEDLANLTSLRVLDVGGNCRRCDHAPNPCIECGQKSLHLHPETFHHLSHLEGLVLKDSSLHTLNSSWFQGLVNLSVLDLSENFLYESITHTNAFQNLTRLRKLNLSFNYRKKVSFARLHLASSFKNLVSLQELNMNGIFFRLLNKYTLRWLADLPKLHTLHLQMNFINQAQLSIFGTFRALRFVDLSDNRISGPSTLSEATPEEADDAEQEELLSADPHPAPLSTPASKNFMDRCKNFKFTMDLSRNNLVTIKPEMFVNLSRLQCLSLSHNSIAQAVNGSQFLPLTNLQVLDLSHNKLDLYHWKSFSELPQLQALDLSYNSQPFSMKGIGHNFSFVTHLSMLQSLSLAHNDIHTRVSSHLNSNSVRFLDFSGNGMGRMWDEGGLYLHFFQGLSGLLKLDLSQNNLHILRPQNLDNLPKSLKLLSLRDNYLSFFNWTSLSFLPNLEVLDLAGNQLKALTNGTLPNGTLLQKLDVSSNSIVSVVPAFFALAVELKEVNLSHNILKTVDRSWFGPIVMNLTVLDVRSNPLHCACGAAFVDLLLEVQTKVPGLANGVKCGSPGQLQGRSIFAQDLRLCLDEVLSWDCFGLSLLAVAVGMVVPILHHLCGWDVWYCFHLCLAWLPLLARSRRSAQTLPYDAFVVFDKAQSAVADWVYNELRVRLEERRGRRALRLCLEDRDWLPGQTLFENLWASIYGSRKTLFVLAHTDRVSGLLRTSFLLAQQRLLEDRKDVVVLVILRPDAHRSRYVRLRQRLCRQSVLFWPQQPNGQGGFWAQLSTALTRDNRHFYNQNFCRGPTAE

[3] = target: T1, Toll-like receptor 4 (Mus musculus); assay: Inhibition of TLR4 in BALB/c mouse BMDM assessed as downregulation of LPS-stimulated IL-12p40 level at 5 ug/ml preincubated for 18 hrs followed by LPS challenge measured after 24 hrs by ELISA relative to control; summary of the method: as §1
TLR2/TLR6 (Mus musculus) [4] = target: T3, TLR2/TLR6 (Mus musculus) (UniProt Q9QUN7+Q9EPW9); assay: Inhibition of TLR2/6 in BALB/c mouse BMDM assessed as downregulation of BLP-stimulated IL-12p40 level at 5 ug/ml preincubated for 18 hrs followed by BLP challenge measured after 24 hrs by ELISA relative to control; format: protein-complex assay; summary of the method: as §1
TLR2/TLR6 (Mus musculus) [5] = target: T3, TLR2/TLR6 (Mus musculus); assay: Inhibition of TLR2/6 in BALB/c mouse BMDM assessed as downregulation of BLP-stimulated IL-6 level at 5 ug/ml preincubated for 18 hrs followed by BLP challenge measured after 24 hrs by ELISA relative to control; format: protein-complex assay; summary of the method: as §1
[6] = target: T2, Toll-like receptor 9 (Mus musculus); assay: Inhibition of TLR9 in BALB/c mouse BMDM assessed as downregulation of CpG-stimulated IL-12p40 level at 5 ug/ml preincubated for 18 hrs followed by CpG challenge measured after 24 hrs by ELISA relative to control; summary of the method: as §1

| SMILES | inhibition [1] | inhibition [2] | inhibition [3] | inhibition (TLR2/TLR6 (Mus musculus) [4]) | inhibition (TLR2/TLR6 (Mus musculus) [5]) | inhibition [6] |
| --- | --- | --- | --- | --- | --- | --- |
| CN(C)CCCNS(=O)(=O)Cc1ccc(F)cc1 | inactive | inactive | inactive | inactive | inactive | inactive |
| O=S(=O)(CCN1CCCC1)c1ccccc1 | inactive | inactive | inactive | Active | inactive | inactive |
| O=S(=O)(Cc1ccc2ccccc2c1)NCCN1CCCC1 | inactive | inactive | inactive | inactive | Active | inactive |
| O=S(=O)(CCN1CCSCC1)c1ccccc1 | Active | inactive | Active | inactive | inactive | inactive |
| Cc1ccc(CNS(=O)(=O)CCN(C)CCN(C)C)cc1 | Active | Active | Active | inactive | Active | inactive |
| COc1ccc2c(CS(=O)(=O)NCCN(C)C)cc(=O)oc2c1 | inactive | inactive | Active | Active | inactive | inactive |
| CN(C)CCS(=O)(=O)Nc1ccccc1 | inactive | inactive | Active | inactive | inactive | inactive |
| O=S(=O)(Cc1ccc(Br)cc1)NCCN1CCOCC1 | inactive | inactive | inactive | inactive | inactive | inactive |
| O=S(=O)(Cc1ccc(F)cc1)NCCN1CCCC1 | inactive | inactive | inactive | inactive | inactive | inactive |
| CN(C)CCN(C)CCS(=O)(=O)Cc1cccc(F)c1 | inactive | inactive | inactive | inactive | inactive | inactive |
| O=C(Cc1ccccc1)NCCN1CCOCC1 | inactive | Active | Active | inactive | inactive | Active |
| Cc1ccc(CS(=O)(=O)NCCCN(C)C)cc1 | inactive | inactive | inactive | inactive | inactive | inactive |
| O=S(=O)(Cc1ccc2ccccc2c1)NCCN1CCOCC1 | Active | Active | inactive | Active | inactive | Active |
| C[N+]1(CCS(=O)(=O)Cc2ccc(Br)cc2)CCCC1 | Active | inactive | Active | Active | inactive | inactive |
| O=[N+]([O-])c1ccc(CNS(=O)(=O)CCN2CCOCC2)cc1 | inactive | inactive | inactive | inactive | inactive | inactive |
| O=S(=O)(CCN1CCCC1)Nc1ccc(F)cc1 | inactive | inactive | Active | inactive | inactive | inactive |
| O=S(=O)(Cc1ccc(F)cc1)NCCN1CCOCC1 | inactive | inactive | inactive | inactive | inactive | inactive |
| COc1cccc(C(=O)NCCN2CCOCC2)c1 | inactive | Active | Active | Active | inactive | inactive |
| O=S(=O)(CCN1CCCC1)Nc1ccccc1 | inactive | inactive | Active | inactive | inactive | Active |
| CN(C)CCNS(=O)(=O)Cc1ccc(/C=C/c2ccccc2)cc1 | inactive | inactive | inactive | Active | inactive | inactive |
| CN(C)CCS(=O)(=O)Cc1cccc(F)c1 | inactive | inactive | inactive | inactive | inactive | inactive |
| O=S(=O)(CCNCCCO)c1ccccc1 | inactive | inactive | inactive | Active | inactive | inactive |
| CN(C)CCS(=O)(=O)NCc1ccccc1 | inactive | inactive | inactive | inactive | inactive | inactive |
| Cc1ccc(CNS(=O)(=O)CCN(C)C)cc1 | inactive | inactive | inactive | inactive | inactive | inactive |
